Measurements reported in the EternaBench riboswitch data.

System: MS2 coat protein
Assay: apparent Kd, MS2 coat protein; higher = weaker binding; RNA-MaP array; FMN 200 µM where present
Procedure, shortened: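 Designs were transcribed by stalled E. coli RNA polymerase on Illumina sequencing-chip clusters. They were titrated with SNAP-549-labelled MS2 coat protein from 0.7 or 1.5 nM, doubling to 3 µM, in 100 mM Tris-HCl pH 7.5, 80 mM KCl, 4 mM MgCl2, BSA, DTT, yeast tRNA and Tween-20, without and then with constant ligand. The apparent Kd is the median of filtered per-cluster fits after normalisation of green signal to red-channel RNA signal and control-cluster median Fmax.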

[1] = designed as: OFF switch for flavin mononucleotide, no ligand
[2] = ligand present: flavin mononucleotide, designed as: OFF switch for flavin mononucleotide
[3] = designed as: ON switch for flavin mononucleotide, no ligand
[4] = ligand present: flavin mononucleotide, designed as: ON switch for flavin mononucleotide

Sequence | apparent Kd [1] [nM] | apparent Kd [2] [nM] | apparent Kd [3] [nM] | apparent Kd [4] [nM]
UUGCGGUAGGAGAAGGACAGAGGCUUAAUUACAUACAUGAGGAUCACCCAUGUAGGAUAUCCUACCUAACGCGGACUCCUCCAG | 7.65 | 7.83 | – | –
CUUUUGUGAGGAUAUUAGUAGUAAAUGAAUAAAAUUACUACUGAGAAGGCACAUGAGGAUCACCCAUGUUCCUC | 44.1 | 493 | – | –
ACAUGAGGAUCACCCAUGUUAUAUGGGAAUUAAUUUAUUUGUAGAAGGAUGUUUUCUUGUUAGUCAUAGGAUAUACUAUUAAAU | 255 | 158 | – | –
UAUUAAUGCAAGGAUAUGCUUUUAAUUUUUUUUGCAGAAGGUGCAACAUGAGGAUCACCCAUGUUUCCGGGUAU | 26.5 | 39.1 | – | –
UGGGUAAGUGUAGGAUAUUUAUAUUAAUAGUAUGGAGAAGGACAUGAGGAUCACCCAUGUACAGGGAGUUGCCCAUUUCCUCUC | 335 | 671 | – | –
AACAUGUCAGGAUAUGCAAAAGGAGACUGACACGCGAGUGAGCAGAAGGGACAUGAGGAUCACCCAUGUUCAAA | 18.3 | 16 | – | –
GCUAAGGGAGGAUAUACAUGAGGAUCACCCAUGUAGUCGCUGCGUUUCAUUAUCCAAGGUAGAAGGCCCAAAAU | 25.4 | 36 | – | –
ACCUAGCCCAGGCCCACGGCAUCACAGGAUAUGCCGAUAACAUGAGGAUCACCCAUGUCAACUCCGCAGAAGGGUGAUAUCGUG | – | – | 89.2 | 13.5
GCCGUAAAUGUGAGGAUAUACCUAUGGAUACAUAGGUAGAAGGCACAUGAGGAUCACCCAUGUUCUCAAUCGGC | 179 | 930 | – | –
UUUGUUGUUGUGAGGAUAUCGUAGUUAUUUUGAAACGAGAAGGCACAUGAGGAUCACCCAUGUUUGUUGAUGGU | 30.7 | 127 | – | –
CCAGCGUGUGUGAGGAUAUGCUGGUCCUUGGAUCAGCAGAAGGCACAUGAGGAUCACCCAUGUGAGAACGUUGG | 23.1 | 105 | – | –
AAGCCCUGAGGAUAUCCCAACUCGCACAUGAGGAUCACCCAUGUCCUUCUCUGGGUUUCGGGAGAAGGCAGGUCUC | 348 | 161 | – | –
ACGAUGUCAGGAUAUCGAUCACGGGUCUGAAGACACGUGUUUGAGAAGGGACAUGAGGAUCACCCAUGUGUCUA | 43.6 | 223 | – | –
UAAUAUUUAUGAUAUUAUUACAUUAGAAGGCUAGACAUGUGGAUACAUGAGGAUCACCCAUGUAUAGAGGAUAUAGACAUAUAU | 31.8 | 53.6 | – | –
GUGGUCAGACAUGAGGAUCACCCAUGUGGAAUAAAUAAGGAGAAGGAUAUGCAAUAUAGGAUAUAGUAGAAGGUCUGGUUGGUG | – | – | 83.5 | 97.2
CAGGUCUGAGGAUAUCCAUCUUCAUACAUGAGGAUCACCCAUGUUUCCCUCUGGGUUUUCGGAGAAGGCAGUUUUU | 358 | 293 | – | –
GGACGGUUAGUCAGGAUAUGCUCUACCUCGGUAGAGCAGAAGGGACAUGAGGAUCACCCAUGUGAUAACUGUUC | 27.4 | 34.8 | – | –
AUGUAGAACGUAGGAUAUCAAUGAGGAUCACCCUGAGAAGGACGUGAGGACAUGAGGAUCACCCAUGUGGAUCACCCAUGUCAU | 160 | 134 | – | –
CUAUUGGUAACAGGAUAUAUGAGUCCUACAUGAGGAUCACCCAUGUAGGUGAUCAAACAUGAUUAGUAGAAGGGUUACCAAUAG | – | – | 40.9 | 8.8

Sequence | apparent Kd [1] [nM] | apparent Kd [2] [nM] | apparent Kd [3] [nM] | apparent Kd [4] [nM]
CGAUCGUUGCAGAAGGUUAAAUAAUUAUCUACAUGUUUUACAUGAGGAUCACCCAUGUUUAUGUUGAAGGAUAUGCAAGGGUCG | 8.02 | 8.09 | – | –
GACAUACAUGAGGAUCACCCAUGUUCAGGCGAACAAGGAUAUGUGUGGAAACCAUACUAUACAGAAGGUGUCUGUC | – | – | 63.1 | 38.8
GUGUACAGAGGAUAUACAUGGGCAUGGAAACAUGCAUCUUCACAUGAGGAUCACCCAUGUAGAAGGCUGUACAC | 34.7 | 21.3 | – | –
GGAAUAUUUACAGGAUAUGAUUUGUAAAUUCGAUCAGAAGGGUAGAUGUCUUACACGGUUUGUUACAUGAGGAUCACCCAUGUU | – | – | 126 | 42
UAACCACAUGAGGAUCACCCAUGUGAGGAUAUGUCCAUAUUCGGCAAAUCGGAUAUGGACAGAAGGCACACCGG | 41.6 | 68.7 | – | –
AAACACAAACAUGAGGAUCACCCAUGUUAUGAAGAUACUGGGAGAAGGGCGAUUGCAAAGCAAUCGCAGGAUAUUCGUAUUGUG | – | – | 50.4 | 14.5
AAGAAAGAAACAUAGGAUAUCAAGGAUAUAACAUGAGGAUCACCCAUGUAAAUACGAAAGUAUAAUGAGAAGGAUGGAUGAUCUAC | – | – | 238 | 437
AAGUAGAUCCGAGGAUAUACAAUCCGGAAACGGUACAUGAGGAUCACCCAUGUAGAAGGCGGAUCUACAGGUACUAAAGUACCU | 5.58 | 7.98 | – | –
UUUUAACAUGAGGAUCACCCAUGUGAGGAUAUCGAAAUUUAUAUUAAUAUUUAUAUAUCGAGAAGGCACAUUUU | 113 | 97.8 | – | –
GCAGGUUAAGUCAGGAUAUACCUAUGGAUACAUAGGUAGAAGGGACAUGAGGAUCACCCAUGUGCCUCACCUGC | 18.3 | 63.1 | – | –
AUUAAUAAGUAGAAGGACGGAGAGUAUGAAGUCGUAGGAUAUACAUAAGACAUGAGGAUCACCCAUGUAUGUAUUUUGGGUAUG | 12.9 | 12.9 | – | –
AUGUUGAGCAGUGUAUUAAGAUCACAUGAGGAUCACCCAUGUAGAAGGCACGAGCUGAUCGCUCGUGAGGAUAUGCAUCACUGC | 7.12 | 29.2 | – | –
CGUGCGUAUGUGAGGAUAUGCUGGUCCUUGGAUCGGCAGAAGGUACAUGAGGAUCACCCAUGUGGUGUCGUUCU | 252 | 292 | – | –
CGUUCACAUGAGGAUCACCCAUGUCAGAUUUGGUCAGGAUAUGGUCUGCUUUCGCUAUUUCCAGAAGGGACUUUUG | – | – | 28.6 | 24.8
GUUUCUAUAUGUUAUAUUUAACAGUCAGAAGGUGAUACUACGACAUGAGGAUCACCCAUGUAAUUCAAGGAUAUGAACUUAAUC | – | – | 1110 | 450
CGCUGAGCGGUGAGGAUAUCGUGUUCGAAAGAACGUGAGAAGGCACAUGAGGAUCACCCAUGUGAUCCUCAUCG | 17.1 | 28.1 | – | –
UUAAUUCGAAACAUGAGGAUCACCCAUGUGUUGUGGUUAAUAUAGGAUAUGUGGAUACUUUUUUGACAGAAGGAUGAUGGUACU | – | – | 13.3 | 11.6
CCUUUUGUAUAAGGAUAUGUAACAAGGUGUAGGCUGGUAGGACUUGCGCUUACAGAAGGUAUACAUGAGGAUCACCCAUGUCGA | 22.2 | 107 | – | –
UUCAUGUGAGGAUAUAGUACUCUUUCUAUUAUUAUUGAGUAUUAGAAGGCACAUGAGGAUCACCCAUGUAGUAC | 30.7 | 16.4 | – | –

Sequence | apparent Kd [1] [nM] | apparent Kd [2] [nM] | apparent Kd [3] [nM] | apparent Kd [4] [nM]
ACAUGAUAUGUAGGAUAUCACAUUAAUUGUUUUAUAAUUGUAUUUUGGAUUUGAGAAGGACAUUUACAUGAGGAUCACCCAUGU | 15.6 | 12.3 | – | –
CGCUAGGAUGGGUCUAAUGGACCACAGGAUAUGCUUGUACAUGAGGAUCACCCAUGUAAUAUUGUGCAGAAGGGUGGAUUCACG | – | – | 54.8 | 8.27
AUAGAAGACUAGAAGGAUUUAGUUGUAUAUUGUCGAGGUAUAUAAUUAGGUAGGAUAUGGGACAUGAGGAUCACCCAUGUUUUG | – | – | 28.2 | 15.4
UUAUAAAGAGUGAGGAUAUGCUGGUCCUUGGAUCAGCAGAAGGCACAUGAGGAUCACCCAUGUAAAAUAAUAUU | 28.4 | 41.2 | – | –
GUAGCAUACCGAGGAUAUUCUUAUAAUAAAUAAACAUGAGGAUCACCCAUGUGGCGAAAGCCAAGGGAGAAGGCGGAAUGCUAC | – | – | 87.7 | 20.1
CCAUGGUGGGCAGGAUAUCGUCCAGCUUGCGGACGAGAAGGGCUAGAACAUGAGGAUCACCCAUGUGAAAAGCGGGUUGUCCAA | 27.8 | 145 | – | –
AAGUUUAACGAAGGAUAUGGUUACAUGAGGAUCACCCAUGUAUUUUUUGUGAUCUUGUUUAAGUUCCAGAAGGUCGUAUACAUA | 95.4 | 305 | – | –
CUCGGACAUGAGGAUCACCCAUGUGAGGAUAUGAUGCGAUCGUCGAAAGACGAUAGCAUCAGAAGGUACAAAUG | 52 | 42.9 | – | –
AAAUAGGCAGGAUAUACAUGAGGAUCACCCAUGUGCCUAUGAAAGGUAAUUUUGAAAGGUAGAAGGGCCUAAAA | 10.5 | 12.1 | – | –
GGUACCAUUACAGGAUAUGCUUUCCUUUGGAAAGCAGAAGGGUGUAACAUGAGGAUCACCCAUGUGGUGCCAGGGCGUGAGCCC | – | – | 659 | 182
UUGGACGUCGUAGGAUAUGUAGGAUAUUCCUACAUGAGGAUCACCCAUGUUGACAUGGAAGAAGGACAGAAGGCCGAUGUCCAU | – | – | 409 | 4.87
GGGUAGUGAGGAUAUCGUUGUUAGGAGGAGAAGGUAGGAGGCGAGAAGGCACAUGAGGAUCACCCAUGUAUGAG | 31 | 28.1 | – | –
AGUUGUUCAGGAUAUGGUGUGUUAUACAUGAGGAUCACCCAUGUGGGUCCUGGUUUGGCCUCAGAAGGGAAUGUUG | 636 | 518 | – | –
UGAUAGGACAGAGGAUAUACAGAUAGGAUCUACUAUCAAACAGUCCUUACAUGAGGAUCACCCAUGUAGAAGGCUGUCCUAUCU | 19.8 | 85.8 | – | –
UUCAUUAACAUGAGGAUCACCCAUGUUGGCCAGUCUCACACCAGAAGGCACGUUGAGCACAACAGUGAGGAUAUGGGUGACAUA | – | – | 286 | 52.9
GAUCAACAUGAGGAUCACCCAUGUGAGGAUAUGAUACUAUGUACUUCGGUACAUAGUAUCAGAAGGCAUGUGGA | 158 | 39.4 | – | –
AAGAGACAUCAGAAGGGAGCCCGAACGCACGGCUCAGGAUAUGAGAUCUUAUGUAGUACGACAUGAGGAUCACCCAUGUCCGCG | – | – | 36.2 | 8.27
GCCAUCGCAUGAGGAUAUGCUCCCGUUUCGGGAGCAGAAGGCAUGUCAUAAGACAUGAGGAUCACCCAUGUAGUUAAGAUGGCA | – | – | 723 | 32.5
